Screening data: PubChem, several laboratories
Diaph act CS = compounds boosting diaphorase resazurin reduction – biochemical, uHTS, resorufin fluorescence, counter-screen for diaphorase-coupled primary assays, primary screen; Diaphorase/resazurin coupled assay, 16 min; hits give high values; 1 = vehicle wells, 0 = NADH-free wells; activation factor at 20 µM; 190,000 tested, 0.005% active; AID 1229, 2008;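 active means diaphorase activity raised at least twofold by the compound at 20 µM; inactive means activation factor below 2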
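test system = bacterial diaphorase enzyme (C. kluyveri) | quantity = enzyme 0.07 U/mL final | reagent = NADH substrate 0.114 mM plus resazurin dye 0.1 mM, final | incubation = 16 min enzyme reaction, ambient temperature | buffer or medium = HEPES pH 7.4 buffer with MgCl2 and Tween 20 | signal = fluorescence of resorufin, 544 nm excitation, 590 nm emission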
FLuc inh counter = firefly luciferase enzyme inhibitors, primary screen, artefact control for luciferase-based inhibitor screens, biochemical, luminescence, ATPLite. Luciferin 4-monooxygenase (Photinus pyralis), P08659. AID 1006, 2008. 200,000 tested, 1.5% active. 10 min. inhibition, % at 10 µM;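 active means inhibition above about 50% when tested at 10 µM, limit read from the data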
ABCG2 inh = ABCG2 efflux pump inhibitors, primary screen, multiplex with ABCB1, IgMXP3 cells, flow cytometry; JC-1 efflux; inhibition, % at 6.6 µM; 190,000 tested, 0.1% active;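 active means inhibition above 80%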
Target sequence (Q9UNQ0 whole entry, looked up): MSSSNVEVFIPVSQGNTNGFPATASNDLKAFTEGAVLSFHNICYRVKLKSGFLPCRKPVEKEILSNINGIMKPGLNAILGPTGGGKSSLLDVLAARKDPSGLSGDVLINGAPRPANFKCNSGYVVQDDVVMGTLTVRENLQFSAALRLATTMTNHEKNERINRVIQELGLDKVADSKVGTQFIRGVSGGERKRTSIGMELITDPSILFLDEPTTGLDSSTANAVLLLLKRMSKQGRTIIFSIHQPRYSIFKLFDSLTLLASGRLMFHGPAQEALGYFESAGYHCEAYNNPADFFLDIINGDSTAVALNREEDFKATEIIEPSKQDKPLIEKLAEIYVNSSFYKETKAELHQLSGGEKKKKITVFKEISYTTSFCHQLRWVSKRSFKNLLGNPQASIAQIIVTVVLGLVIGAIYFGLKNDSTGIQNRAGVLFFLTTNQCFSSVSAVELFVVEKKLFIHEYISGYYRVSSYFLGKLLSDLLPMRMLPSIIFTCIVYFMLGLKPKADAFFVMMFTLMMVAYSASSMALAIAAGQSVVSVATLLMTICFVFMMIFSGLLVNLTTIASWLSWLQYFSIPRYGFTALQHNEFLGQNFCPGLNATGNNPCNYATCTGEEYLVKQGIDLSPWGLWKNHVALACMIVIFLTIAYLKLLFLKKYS
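test system = two drug-resistant human cell lines, ABCG2 and ABCB1 | amount = 3 million cells/mL final, two lines in 1:1 ratio | reagent = JC-1 transporter substrate | doses = one concentration, 6.6 µM final | incubation = 10 min at 25 °C | signal = flow cytometric JC-1 green MFI at 530 nm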
FLuc act counter = FLuc activators, initial screening, artefact control for FLuc-dependent activation tests, biochemical, ATPlite luminescence | Luciferin 4-monooxygenase (Photinus pyralis), P08659 | ATPlite luciferase biochemical, 10 min; 0 = ATP-free wells, 1 = DMSO control | activation factor at 10 µM | 200,000 tested, under 10 active | AID 1027, 2008;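 active means luciferase activation factor, scaled between plate controls, of at least 2 with compound at 10 µM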
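System: Luciferase/luciferin detection reagent, cell-free biochemical luciferase assay | Medium: PBS buffer for ATP | Dosing: Test compounds dosed from 2 mM stocks in 100% DMSO | Timing: 10 min at ambient temperature | Signal: Luminescence measurement of luciferase light output | Evaluation: Luciferase activation, seen as luminescence increase over controls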
ABCB1 block = ABCB1 efflux pump inhibitors, primary screen, cell-based, multiplex, flow cytometry, ABCG2 counter-screen | ATP-dependent translocase ABCB1 (Homo sapiens), P08183 | CCRF-Adr cells, JC-1 efflux | inhibition, % at 6.6 µM | 190,000 tested, 0.067% active | AID 1326, 2008; in the data active means inhibition above about 40%;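 further: higher value means more JC-1 retained so stronger ABCB1 efflux block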
ABCB6 inh 2 = ABCB6 transporter inhibitors, primary screen, K562-ABCB6 cells, flow cytometry, MLPCN library | ATP-binding cassette sub-family B member 6 (Homo sapiens), Q9NP58 | 360,000 tested, 0.19% active | fluorescence ratio to DMSO, % at 10 µM | K562-ABCB6 porphyrin accumulation, 1 h; hits give low values;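 active means fluorescence ratio to DMSO below 75%, the collection mean minus 3 SD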;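 further: signal is porphyrin accumulated inside mitochondria; lower ratio means ABCB6 inhibition with less porphyrin fluorescence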
Each line names hits and unclear results; the compound was inactive in the other large screens. The entries come from a sample that favours hits as a whole.

COc1ccc(/C=C2\Oc3ccccc3C2=O)cc1	none (no result: Diaph act CS, FLuc inh counter, ABCG2 inh, FLuc act counter, ABCB1 block)
c1ccc(-c2nc3cc4ccccc4cc3[nH]2)nc1	FLuc inh counter 95
Cc1cccc(/C=N/Nc2nncc3ccccc23)c1	FLuc inh counter 94
COc1ccc(/C=C/C(=O)Nc2ccccc2C(=O)O)cc1OC	FLuc inh counter 54
COc1ccc(-n2c(C)cc(C(=O)Cn3nnc4ccccc4c3=O)c2C)cc1	none
Cn1nc(CC(=O)Nc2ccc(N3CCN(C(=O)OC(C)(C)C)CC3)cc2)c2ccccc2c1=O	ABCB6 inh 2 30
Cc1nn(CC(=O)N2CCN(S(=O)(=O)c3ccccc3)CC2)c(C)c1[N+](=O)[O-]	none (no result: Diaph act CS, FLuc inh counter, ABCG2 inh, FLuc act counter, ABCB1 block)
CCOc1ccc(C(=O)Nc2ccc3c(c2)OCCO3)cc1OC	FLuc inh counter 59.8
N#C/C(=C/c1ccc(-c2cc(C(=O)O)cc(C(=O)O)c2)o1)c1nc2ccccc2s1	none (no result: ABCB6 inh 2)
Cc1ccc(NC(=O)c2noc3c2CCC3)cc1C	none
O=C(/C=C/c1ccccc1[N+](=O)[O-])Nc1ccccc1	FLuc inh counter 50
O=C(Nc1ccccc1)c1ccc2ccccc2n1	FLuc inh counter 52
O=C(Nc1ccc(C(F)(F)F)cc1[N+](=O)[O-])O[C@H]1[C@H](Cc2ccccc2)NS(=O)(=O)[C@H]2C[C@@H]3C=C[C@]12O3	none (no result: Diaph act CS, FLuc inh counter, ABCG2 inh, FLuc act counter, ABCB1 block)
Cc1cccc(-n2ncc3c(NC(C)C)ncnc32)c1	FLuc inh counter 63.2
Cc1ccc(C(=O)NCc2ccc(Cl)cc2)cc1S(=O)(=O)N1CCCCC1	none (no result: Diaph act CS, FLuc inh counter, ABCG2 inh, FLuc act counter, ABCB1 block)
Cc1ccc(-n2c(C)cc(C(=O)COC(=O)c3ccc[nH]c3=O)c2C)cc1C	FLuc inh counter 64.8
c1ccc(-n2ncc3c(N4CCCCC4)ncnc32)cc1	FLuc inh counter 89.3
O=C(c1cc(C2CCCCN2C(=O)CCCc2ccccc2)on1)N1CCOCC1 (centres undefined)	none (no result: Diaph act CS, FLuc inh counter, ABCG2 inh, FLuc act counter, ABCB1 block)
CCCNc1ncnc2c1cnn2-c1ccc(OC)cc1	none (no result: ABCB6 inh 2)
Cc1ccc(CNC(=O)COC(=O)c2cc(C)oc2C)cc1	none (no result: Diaph act CS, FLuc inh counter, ABCG2 inh, FLuc act counter, ABCB1 block)
COc1ccc(CCN(CC(=O)NCc2ccc(F)cc2)C(=O)c2snc(C(N)=O)c2N)cc1OC	none (no result: Diaph act CS, FLuc inh counter, ABCG2 inh, FLuc act counter, ABCB1 block)
O=C(Cn1c(CO)nc2ccccc21)Nc1ccc2c(c1)OCCCO2	none (no result: Diaph act CS, FLuc inh counter, ABCG2 inh, FLuc act counter, ABCB1 block)
N/C(Cc1cccc2ccccc12)=N\OC(=O)c1cccs1	none
O=C(O/N=C1/CCSc2ccccc21)c1ccc(F)cc1	FLuc inh counter 88
c1ccc(-c2noc(-c3ccc4c(c3)OCO4)n2)cc1	FLuc inh counter 69
Cc1cccc(C(=O)OCC(=O)c2ccc3c(c2)OCCO3)c1O	none (no result: Diaph act CS, FLuc inh counter, ABCG2 inh, FLuc act counter, ABCB1 block)
O=C(O/N=C1/CCCc2occc21)c1ccc(F)cc1	FLuc inh counter 80
CC(C)CC(C(=O)NC(C)(C)C)N(Cc1ccccc1Cl)C(=O)c1snc(C(N)=O)c1N (centres undefined)	none (no result: Diaph act CS, FLuc inh counter, ABCG2 inh, FLuc act counter, ABCB1 block)
Cc1ccc(NC(=O)CSCC(=O)NNC(=O)c2nn(C)c(=O)c3ccccc23)cc1	none (no result: Diaph act CS, FLuc inh counter, ABCG2 inh, FLuc act counter, ABCB1 block)
CCOC(=O)/C(C#N)=C/c1cc(C)n(-c2ccccc2)c1C	FLuc inh counter 76
CC(C)Nc1ncnc2c1cnn2-c1ccccc1	FLuc inh counter 78.9
Cc1ccc(C(=O)Nc2ccc(Cl)cc2C)c(Cl)c1	FLuc inh counter 76
O=C(O/N=C1\CCCc2ccccc21)c1cccs1	FLuc inh counter 91
COc1ccc(-c2nc3ncccc3n2O)cc1	none (no result: Diaph act CS, FLuc inh counter, ABCG2 inh, FLuc act counter, ABCB1 block)
O=C1C(C=NCc2cccnc2)=C(O)c2ccccc21	FLuc inh counter 68
CC(C)CCN(C(=O)c1ccc(Br)cc1)c1c(N)n(Cc2ccccc2)c(=O)[nH]c1=O	none (no result: Diaph act CS, FLuc inh counter, ABCG2 inh, FLuc act counter, ABCB1 block)
O=C(Nc1ccccc1C(=O)O)c1ccc2ccccc2n1	FLuc inh counter 56
CC(C)CC1NC(=O)N(CC(=O)Nc2ccc(OCc3ccccc3)cc2)C1=O (centres undefined)	none (no result: Diaph act CS, FLuc inh counter, ABCG2 inh, FLuc act counter, ABCB1 block)
Cc1cc(C(=O)COC(=O)C2=NNC(=O)CC2)c(C)n1-c1ccccc1	FLuc inh counter 64.5
CCN1CCN(c2ncnc3c2cnn3-c2ccccc2)CC1	none
CC(=O)Nc1ccc2nc(-c3ccccn3)[nH]c2c1	FLuc inh counter 51
CC(=O)Nc1ccc(-c2cn3ccsc3n2)cc1	FLuc inh counter 67
C[C@@H]1CN([C@@H](C)CO)C(=O)Cc2cc(NS(=O)(=O)c3cn(C)cn3)ccc2O[C@@H]1CN(C)C(=O)Nc1ccccc1	none (no result: Diaph act CS, FLuc inh counter, ABCG2 inh, FLuc act counter, ABCB1 block)
Nc1ccc(Nc2nc(-c3ccncc3)cs2)cc1	FLuc inh counter 59
CC(=O)Nc1cccc(/C(C)=N/NC(=O)c2ccc3c(c2)OCO3)c1	FLuc inh counter 75.1
Nc1ccc2nc(-c3cccc(-c4nc5ccc(N)cc5[nH]4)n3)[nH]c2c1	none (no result: Diaph act CS, FLuc inh counter, ABCG2 inh, FLuc act counter, ABCB1 block)
Cc1cc(NC(=O)CN2C(=O)NC(C)(c3ccc(Cl)cc3Cl)C2=O)no1 (centres undefined)	none (no result: Diaph act CS, FLuc inh counter, ABCG2 inh, FLuc act counter, ABCB1 block)
CCOc1ccc(C(=O)Nc2ccc3c(c2)OCCO3)cc1[N+](=O)[O-]	none
Nc1ccn(C2CSC(CO)O2)c(=O)n1 (centres undefined)	none (no result: Diaph act CS, FLuc inh counter, ABCG2 inh, FLuc act counter, ABCB1 block)
Cc1cc(NC(=O)/C=C/c2ccc(F)cc2)n(-c2nc3ccccc3[nH]2)n1	none
COc1ccc(/C=C/C(=O)C2C(=O)C=C(C)OC2=O)cc1O (centres undefined)	FLuc inh counter 83, ABCB6 inh 2 68
Cc1ccc(C(=O)Nc2ccc(Cl)cc2C(F)(F)F)c(Cl)c1	none
CC(=O)c1ccc(NC(=O)c2ccn[nH]2)cc1	FLuc inh counter 60
